Data taken from ChEMBL document CHEMBL1124806, “Synthesis of quaternary amine ether lipids and evaluation of neoplastic cell growth inhibitory properties” (J Med Chem, 1990).

Legend:
HL-60 [1] = assay: Inhibition of neoplastic cell proliferation in the HL-60 human promyelocytic leukemia cells; type: functional; conditions: read-out: ID50 (the source's name)
How it was run: (§1)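 HL-60 cells are kept in RPMI 1640 with 10% FBS and 2 mM glutamine under 5% CO2. They are seeded at 5 × 10^5 cells/mL with a range of lipid concentrations, diluted into medium from 1 mg/mL ethanol stocks. After 48 h, viable cells are counted by hemocytometer with trypan blue. ID50 values are averaged, and SD is taken from the averaged ID50s.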

Protein kinase C (PKC) = assay: Inhibition of Protein Kinase C (PKC) isolated from HL-60 human promyelocytic leukemia cells; type: cell-free
How it was run: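 Partially purified PKC from HL-60 cells, pH 7.5, in 25 mM Tris, 10 mM MgCl2, 0.1 mM CaCl2, 40 μg/mL histone, 20 μg/mL phosphatidylserine, 2.5 μM OAG, and 10 μM ATP with [γ-32P]ATP. Analogue in ethanol is added before the enzyme starts the reaction, with a 0.1% ethanol control. The reaction runs 20 min at 30 °C and is stopped with BSA and ice-cold 25% TCA. Filter-bound 32P-histone is counted; duplicates.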

HL-60 [2] = assay: Inhibition of neoplastic cell proliferation with the HL-60 human promyelocytic leukemia cells; type: functional; conditions: read-out: ID50 (the source's name); how it was run: as §1

**Q.** Which results are given for `CCCCCCCCCCCCCCCCOCC(C[N+](C)(C)C)OC.[Br-]` (stereo unspecified)?
**A.** IC50 (HL-60 [1]): 1590 nM; IC50 (Protein kinase C (PKC)): > 40000 nM

**Q.** How did the IC50 (HL-60 [1]) turn out when `CCCCCCCCCCCCCCCCOCC(COCCCC[N+](C)(C)C)OC.[Br-]` (stereo unspecified) was run?
**A.** 2300 nM

**Q.** And the IC50 (Protein kinase C (PKC))?
**A.** > 40000 nM

**Q.** Which results are given for `CCCCCCCCCCCCCCCCCCSCC(C[N+](C)(C)CCCO)OC.[I-]` (stereo unspecified)?
**A.** IC50 (HL-60 [1]): 3350 nM; IC50 (Protein kinase C (PKC)): 5000 nM

**Q.** With `CC1(C)OCC(C[N+](C)(C)CCO)O1` (stereo unspecified) as the molecule, how does the IC50 (HL-60 [1]) read?
**A.** > 10000 nM

**Q.** What does the source list for `CCCCCCCCCCCCCCCCOCCC[N+](C)(C)C.[Br-]`?
**A.** IC50 (HL-60 [1]): 1610 nM; IC50 (Protein kinase C (PKC)): > 40000 nM

**Q.** Which IC50 (HL-60 [1]) does the source give for `CCCCCCCCCCCCCCCCOCC(C[n+]1ccccc1)OCC` (stereo unspecified) here?
**A.** 1010 nM

**Q.** How did the IC50 (HL-60 [1]) turn out when `CCCCCCCCCCCCCCCCOCCCOCCCC[N+](C)(C)C` was run?
**A.** 1560 nM

**Q.** Which results are given for `CCCCCCCCCCCCCCCCOCC(COCCCC[N+](C)(C)C)OCC.[Br-]` (stereo unspecified)?
**A.** IC50 (HL-60 [1]): 1860 nM; IC50 (Protein kinase C (PKC)): > 40000 nM

**Q.** For `CCCCCCCCCCCCCCCCCC1OCC(C[N+](C)(C)CCCO)O1.[Br-]` (stereo unspecified), which IC50 (HL-60 [1]) is on record?
**A.** 6470 nM

**Q.** And the IC50 (Protein kinase C (PKC))?
**A.** 13000 nM

**Q.** What does the source list for `CCCCCCCCCCCCCCCCCCOCC(COP(=O)([O-])OCC[N+](C)(C)C)OC` (stereo unspecified) [EDELFOSINE]?
**A.** IC50 (HL-60 [1]): 2010 nM; IC50 (Protein kinase C (PKC)): 12000 nM

**Q.** For `CCCCCCCCCCCCCCCCOCCC[n+]1ccccc1.[Br-]`, which IC50 (HL-60 [1]) is on record?
**A.** 820 nM

**Q.** What about the IC50 (Protein kinase C (PKC)) of the same molecule?
**A.** > 40000 nM

**Q.** With `CCCCCCCCCCCCCCCCCCOCC(COCCCC[N+](C)(C)C)OCC` (stereo unspecified) as the molecule, how does the IC50 (HL-60 [1]) read?
**A.** 1260 nM

**Q.** Which IC50 (HL-60 [1]) does the source give for `CCCCCCCCCCCCCCCCOCC(COCCC[N+](C)(C)C)OC` (stereo unspecified) here?
**A.** 1200 nM

**Q.** Which IC50 (HL-60 [1]) does the source give for `CCCCCCCCCCCCCCCCSCC(COCCCC[N+](C)(C)C)OCC` (stereo unspecified) here?
**A.** 1830 nM

**Q.** With `CCCCCCCCCCCCCCCCCC1OCC(COCCCC[N+](C)(C)C)O1` (stereo unspecified) as the molecule, how does the IC50 (HL-60 [1]) read?
**A.** 2820 nM

**Q.** Which results are given for `CCCCCCCCCCCCCCCCSCC(C[N+](C)(C)C)OC.[Br-]` (stereo unspecified)?
**A.** IC50 (HL-60 [1]): 2200 nM; IC50 (Protein kinase C (PKC)): 25000 nM

**Q.** Which IC50 (HL-60 [1]) does the source give for `CCCCCCCCCCCCCCCCOCC(C[N+](CC)(CC)CC)OCC` (stereo unspecified) here?
**A.** 680 nM

**Q.** `CCCCCCCCCCCCCCCCSCC(C[N+](C)(C)CCO)OC` (stereo unspecified) was tested. Which IC50 (HL-60 [2]) did it give?
**A.** 4660 nM

**Q.** How did the IC50 (HL-60 [2]) turn out when `CCCCCCCCCCCCCCCCSCC(C[N+](C)(C)CCO)OCC` (stereo unspecified) was run?
**A.** 3720 nM

**Q.** How did the IC50 (HL-60 [1]) turn out when `CCCCCCCCCCCCCCCCOCC(COCCCCCCCCCC[N+](C)(C)C)OC` (stereo unspecified) was run?
**A.** 3790 nM

**Q.** How did the IC50 (HL-60 [1]) turn out when `CCCCCCCCCCCCCCCCOCC(COCCCCCC[N+](C)(C)C)OC.[Br-]` (stereo unspecified) was run?
**A.** 1750 nM

**Q.** What about the IC50 (Protein kinase C (PKC)) of the same molecule?
**A.** > 40000 nM

**Q.** `CCCCCCCCCCCCCCCCOCC(C[N+]1(C)CCC(O)CC1)OCC` (stereo unspecified) was tested. Which IC50 (HL-60 [1]) did it give?
**A.** 2720 nM

**Q.** Which IC50 (HL-60 [2]) does the source give for `CCCCCCCCCCCCCCCCSCC(C[N+](C)(C)CCCO)OCC` (stereo unspecified) here?
**A.** 2950 nM

**Q.** For `CCCCCCCCCCCCCCCCOCC(COCC[N+](C)(C)C)OC.[Br-]` (stereo unspecified), which IC50 (HL-60 [1]) is on record?
**A.** 1850 nM

**Q.** And the IC50 (Protein kinase C (PKC))?
**A.** 31000 nM

**Q.** With `CCCCCCCCCCCCCCCCOCC(COCCCC[n+]1ccccc1)OCC` (stereo unspecified) as the molecule, how does the IC50 (HL-60 [1]) read?
**A.** 780 nM
